We go through nine compounds from ChEMBL document CHEMBL4433227, “Enhancing the ligand efficiency of anti-HIV compounds targeting frameshift-stimulating RNA” (Bioorg Med Chem, 2019).

Calls of active or inactive are those of the source. The rule behind the calls is not given here.

Data set [1] concerns Human immunodeficiency virus. The data set is described as follows: Binding affinity to HIV frameshift-stimulating RNA assessed as upregulation of HIV p160 Gag-pol protein expression by Western blot analysis. (In western blotting, separated proteins are transferred to a membrane and probed.)
Data set [2] is described as follows: Binding affinity to HIV-1 FSS RNA assessed as dissociation constant by SPR assay. Further details: species or system Human immunodeficiency virus 1. In outline:
(§1)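 Compounds injected in HBS at 80 μL/min for 1 min, at least two injections per concentration. Each curve fit to a 1:1 Langmuir model, using the two lowest fittable concentrations. Kinetic constants averaged.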
For orientation: In SPR one partner is held on a chip, and binding of the other changes the refractive index at the surface.

Data set [3] deals with Human immunodeficiency virus. The data set is described as follows: Antiviral activity against pseudotyped HIV assessed as reduction in viral infectivity. The class given is functional, organism-based.
The subject of data set [4] is Human immunodeficiency virus. The data set is described as follows: Antiviral activity against pseudotyped HIV assessed as reduction in viral production. The class given is functional, organism-based.
In data set [5] the test system is Human immunodeficiency virus 1. The data set is described as follows: Binding affinity to HIV-1 FSS RNA assessed as association rate constant by SPR assay. An outline of the steps: as §1
Data set [6] deals with Human immunodeficiency virus 1. Nature of the data set: Antiviral activity against patient derived multidrug resistant HIV1 AD.MDR01. The class given is functional, organism-based.
The subject of data set [7] is Human immunodeficiency virus 1. The data set is described as follows: Binding affinity to HIV-1 FSS RNA assessed as dissociation rate constant by SPR assay. An outline of the steps:
as §1

In data set [8] the test system is Human immunodeficiency virus 1. The data set is described as follows: Antiviral activity against HIV1 3B. The class given is functional, organism-based.
Data set [9] relates to Human immunodeficiency virus 1. The data set is described as follows: Antiviral activity against HIV1 3B infected in human MT2 cells assessed as reduction in p24 Gag protein production on day 6 post infection by ELISA. The class given is functional, organism-based. To be noted: Human immunodeficiency virus 1, 3B, MT2, 144 h. On the technique in general: An ELISA detects its analyte on a solid surface through an enzyme-linked reagent.

Data set [10] is described as follows: (§2) Competitive binding affinity to HIV-1 FSS RNA assessed as dissociation constant in presence of bulk yeast tRNA by SPR assay. The arrangement: species or system Human immunodeficiency virus 1.
The subject of data set [11] is Human immunodeficiency virus 1. The data set is described as follows: Binding affinity to HIV-1 FSS RNA at 2 uM dialyzed up to 36 hrs by HPLC analysis. In outline:
(§3)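 RNAs refolded at 2.5 μM in PBS with 1 mM EDTA (25 °C, 90 °C, then 27 °C). Tubes (3500 MWCO) held 200 μL of RNA, in duplicate, with an RNA-free control tube. Dialysis against 2.0 μM compound in PBS for 36 h. Compound concentration inside the tubes measured by HPLC.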

The subject of data set [12] is Human immunodeficiency virus 1. The data set is described as follows: Antiviral activity against HIV1 3B infected in human MT2 cells assessed as reduction in p24 Gag protein production at 25 uM on day 6 post infection by ELISA relative to control. The class given is functional. The arrangement: scale not given: the % may be the effect or the level left.
For data set [13], the species on record is Homo sapiens. Nature of the data set: Binding affinity to human IRF5 RNA at 2 uM dialyzed up to 36 hrs by HPLC analysis. In outline:
as §3

The species entered for data set [14] is Homo sapiens. The data set is described as follows: Binding affinity to human BDNF RNA at 2 uM dialyzed up to 36 hrs by HPLC analysis. In outline: as §3
The subject of data set [15] is Human immunodeficiency virus 1. Described as §2.
Data set [16] in a line: Cytotoxicity against human HEK293FT cells assessed as reduction in viability at < 40 uM after 24 hrs by WST1 assay. The class given is cell-based. An outline of the steps: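 HEK293FT cells, 2.5×10^4/well in triplicate, grown in DMEM with 10% FBS and 1% pen-strep at 37 °C. After 4 h adherence, compound dilutions added for 24 h. WST-1 then added for 1 h and the signal read on a plate reader. Mitochondrial activity taken as the metabolic read-out.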

Consider `CCc1nc2cc3ccccc3cc2cc1C(=O)N[C@@H](C/C=C\C[C@H](NC(=O)c1cc2cc3ccccc3cc2nc1CC)C(=O)N1CCC[C@H]1C(=O)N[C@@H](Cc1ccccc1)C(=O)NCCCN)C(=O)N1CCC[C@H]1C(=O)N[C@@H](Cc1ccccc1)C(=O)NCCCN`, for which the Activity result in data set [1] is “Dose-dependent effect”. Further, in data set [2], the Kd (in general, the concentration at which binding is half-saturated) came out at 102 nM. The result in data set [3] and in [4] was Active.

With `CCc1nc2cc3ccccc3cc2cc1C(=O)N(C)[C@@H](CCn1cc(C[C@@H](C(=O)N2CCC[C@H]2C(=O)N(C)[C@@H](Cc2ccccc2)C(=O)NCCCN)N(C)C(=O)c2cc3cc4ccccc4cc3nc2CC)nn1)C(=O)N1CCC[C@H]1C(=O)N(C)[C@@H](Cc1ccccc1)C(=O)NCCCN`, the Activity entry in data set [1] was “Dose-dependent effect”. The Ka in [5] worked out at 1.9 ×10⁵ /M.s. Besides, the equilibrium dissociation constant (Kd) in [2] was 16 nM; in data set [10], 130 nM. Moreover, the result in data set [6], in data set [3], in [4] and in data set [8] was Active. Besides, the Kdiss in data set [7] was 3 ×10⁻³ /s. The IC50 – broadly, the midpoint of a concentration-inhibition curve – in data set [9] amounted to 4.86 µM.

Regarding `CN(C(=O)c1cnc2ccccc2c1)[C@@H](CCn1cc(C[C@@H](C(=O)N2C[C@H](O)C[C@H]2C(=O)N(C)[C@@H](Cc2ccccc2)C(N)=O)N(C)C(=O)c2cnc3ccccc3c2)nn1)C(=O)N1C[C@H](O)C[C@H]1C(=O)N(C)[C@@H](Cc1ccccc1)C(N)=O`, the Ka in [5] is 4.09 ×10³ /M.s. For the same compound, in data set [2], the equilibrium dissociation constant (Kd) turned out to be 1470 nM. Also, the Kdiss in data set [7] came out at 5.41 ×10⁻³ /s.

Consider `CN(C(=O)c1cnc2ccccc2c1)[C@@H](CCn1cc(C[C@@H](C(=O)N2CCC[C@H]2C(=O)N(C)[C@@H](Cc2ccccc2)C(=O)NCCCN)N(C)C(=O)c2cnc3ccccc3c2)nn1)C(=O)N1CCC[C@H]1C(=O)N(C)[C@@H](Cc1ccccc1)C(=O)NCCCN`, for which the Ka in data set [5] amounted to 5.66 ×10⁴ /M.s. Also, the Kd amounted to 62.2 nM in data set [2] and 124 nM in data set [10]. For the same compound, the Kdiss in [7] was found to be 2.26 ×10⁻³ /s. Moreover, the outcome in data set [11], in [13] and in [14] was Active. In addition, the Activity in data set [12] is reported as 63%.

For `NC[C@@H]1O[C@H](O[C@H]2[C@@H](O)[C@H](O[C@@H]3[C@@H](O)[C@H](N)C[C@H](N)[C@H]3O[C@H]3O[C@H](CN)[C@@H](O)[C@H](O)[C@H]3N)O[C@@H]2CO)[C@H](N)[C@@H](O)[C@@H]1O` [FRAMYCETIN], the Kd in [2] was 779000 nM. Moreover, the result in data set [15] was inactive.

`CCc1nc2ccccc2cc1C(=O)N(C)[C@@H](CCn1cc(C[C@@H](C(=O)N2CCC[C@H]2C(=O)N(C)[C@@H](Cc2ccccc2)C(N)=O)N(C)C(=O)c2cc3ccccc3nc2CC)nn1)C(=O)N1CCC[C@H]1C(=O)N(C)[C@@H](Cc1ccccc1)C(N)=O`: the Ka in [5] stood at 1.69 ×10³ /M.s. For the same compound, the values for the dissociation constant Kd in data set [2] and in data set [10] were 19300 nM and 16800 nM, respectively. The Kdiss in [7] came out at 2.07 ×10⁻² /s.

Consider `CN(C(=O)c1cnc2ccccc2c1)[C@@H](CCn1cc(C[C@@H](C(=O)N2C[C@H](O)C[C@H]2C(=O)N(C)[C@@H](Cc2ccccc2)C(=O)NCCCN)N(C)C(=O)c2cnc3ccccc3c2)nn1)C(=O)N1C[C@H](O)C[C@H]1C(=O)N(C)[C@@H](Cc1ccccc1)C(=O)NCCCN`, for which the Ka in data set [5] came out at 6.74 ×10⁴ /M.s. For the same compound, the Kd in [2] was 110 nM; in data set [10], 183 nM. The Kdiss in data set [7] came out at 5.42 ×10⁻³ /s. In [12], the Activity was 63%.

In the case of `CCc1nc2ccccc2cc1C(=O)N(C)[C@@H](CCn1cc(C[C@@H](C(=O)N2CCC[C@H]2C(=O)N(C)[C@@H](Cc2ccccc2)C(=O)NCCCN)N(C)C(=O)c2cc3ccccc3nc2CC)nn1)C(=O)N1CCC[C@H]1C(=O)N(C)[C@@H](Cc1ccccc1)C(=O)NCCCN`, in [5], the Ka was 6.49 ×10⁴ /M.s. In addition, the equilibrium dissociation constant (Kd) in [2] is 497 nM; in [10], 132 nM. In addition, the Activity entry in data set [16] is “Toxic”; in [12] it was 63%. Besides, in data set [7], the Kdiss was 2.37 ×10⁻² /s.

As for `CCc1nc2ccccc2cc1C(=O)N(C)[C@@H](CCn1cc(C[C@@H](C(=O)N2C[C@H](O)C[C@H]2C(=O)N(C)[C@@H](Cc2ccccc2)C(=O)NCCCN)N(C)C(=O)c2cc3ccccc3nc2CC)nn1)C(=O)N1C[C@H](O)C[C@H]1C(=O)N(C)[C@@H](Cc1ccccc1)C(=O)NCCCN`, the Ka in data set [5] came out at 1.49 ×10⁴ /M.s. Besides, the Kd in data set [2] came to 583 nM; in data set [10] it was 441 nM. In addition, in data set [7], the Kdiss was 6.8 ×10⁻³ /s. Further, in data set [12], the Activity worked out at 63%.
